Assay results as given in ChEMBL document CHEMBL1138022, “Structurally simplified macrolactone analogues of halichondrin B” (Bioorg Med Chem Lett, 2004).

Tests used:
[1] = tested on: DLD-1; assay: In vitro inhibitory concentration required to inhibit the growth of DLD-1 cells under continuous exposure conditions for 3-4 days; assay type: functional, cell-based; settings: Homo sapiens
Summary of the method: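 Human colon cancer DLD-1 cells were exposed to compound continuously for 3–4 days and growth inhibition was measured. IC50 is given ± SEM, with n the number of experiments.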

[2] = tested on: U-937; assay: In vitro inhibitory concentration required to inhibit the growth of U937 cells was determined by mitotic block reversibility assay; assay type: functional; settings: Homo sapiens
Summary of the method: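 Reversibility assay in human histiocytic lymphoma U937 cells. After drug washout, flow cytometry scored whether a complete mitotic block was still maintained 10 h later.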

[3] = tested on: P388; assay: Fold resistance calculated as the inhibition concentration ratio between retrovirally transformed P388/VMDRC.04 and parental P388 cells; assay type: functional
Summary of the method: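 P-glycoprotein-mediated efflux assessed in murine P388/VMDRC.04, a retrovirally transformed multidrug-resistant subline of P388/S leukemia cells, alongside parental P388 cells. Growth inhibition IC50 was measured in each line. Fold resistance is the IC50 ratio of P388/VMDRC.04 to parental P388.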

Compound	IC50 [1]	IC99 [2]	FR [3]
C=C1C[C@@H]2CC[C@@]34C[C@@H]5O[C@@H]6C(O[C@H]7CC[C@H](CC(=O)O[C@@H]8[C@@H](OC)[C@H](O)[C@H](CCOC)O[C@H]8C[C@H]8O[C@@H](CC[C@@H]1O2)C[C@@H](C)C8=C)O[C@@H]7[C@@H]6O3)[C@H]5O4	1.8 nM	> 1 µM	1.6
C=C1C[C@@H]2CC[C@@]34C[C@@H]5O[C@@H]6C(O[C@H]7CC[C@H](CC(=O)O[C@@H]8[C@@H](OC)[C@H](OC)[C@H](CCO)O[C@H]8C[C@H]8O[C@@H](CC[C@@H]1O2)C[C@@H](C)C8=C)O[C@@H]7[C@@H]6O3)[C@H]5O4	2.1 nM	> 1 µM	2.6
C=C1C[C@@H]2CC[C@@]34C[C@@H]5O[C@@H]6C(O[C@H]7CC[C@H](CC(=O)O[C@@H]8[C@@H](OC)[C@H](CCO)O[C@H]8C[C@H]8O[C@@H](CC[C@@H]1O2)C[C@@H](C)C8=C)O[C@@H]7[C@@H]6O3)[C@H]5O4	0.97 nM	0.1 µM	2.8
C=C1C[C@@H]2CC[C@@]34C[C@@H]5O[C@@H]6C(O[C@H]7CC[C@H](CC(=O)O[C@@H]8[C@@H](C)[C@H](O)[C@H](CCO)O[C@H]8C[C@H]8O[C@@H](CC[C@@H]1O2)C[C@@H](C)C8=C)O[C@@H]7[C@@H]6O3)[C@H]5O4	2.5 nM	0.17 µM	5.6
C=C1C[C@@H]2CC[C@@]34C[C@@H]5O[C@@H]6C(O[C@H]7CC[C@H](CC(=O)O[C@@H]8[C@@H](C)[C@@H]9O[C@H](CO)[C@@H](O)C[C@@H]9O[C@H]8C[C@H]8O[C@@H](CC[C@@H]1O2)C[C@@H](C)C8=C)O[C@@H]7[C@@H]6O3)[C@H]5O4	3.4 nM	0.22 µM	12
C=C1C[C@@H]2CC[C@@]34C[C@@H]5O[C@@H]6C(O[C@H]7CC[C@H](CC(=O)O[C@@H]8[C@@H](OC)[C@@H](C[C@H](O)CO)O[C@H]8C[C@H]8O[C@@H](CC[C@@H]1O2)C[C@@H](C)C8=C)O[C@@H]7[C@@H]6O3)[C@H]5O4	0.67 nM	0.015 µM	6.2
C=C1C2C[C@@H]3O[C@H](C[C@@H](O)CO)[C@H](OC)[C@H]3OC(=O)C[C@H]3CC[C@@H]4OC5[C@H]6O[C@H]7C[C@](CC[C@H]8CC(=C)[C@H](CC[C@@H](C[C@H]1C)O2)O8)(OC6[C@H]4O3)O[C@H]57	0.67 nM	0.02 µM	9.3
